Test results reported in ChEMBL document CHEMBL1158356, “Synthesis, anti-tuberculosis activity and 3D-QSAR study of amino acid conjugates of 4-(adamantan-1-yl) group containing quinolines” (Eur J Med Chem, 2009).
≈ marks a conversion by molar mass, not a printed value.

How the values were obtained:
[1] = tested on: Mycobacterium tuberculosis; assay: Antimycobacterial activity against rifampicin/isoniazid-susceptible Mycobacterium tuberculosis H37Rv ATCC 27294 by BACTEC 460 radiometric method; format: functional, organism-based
How it was run: (§1)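 Radiometric BACTEC 460 growth test on H37Rv (ATCC 27294). Compounds reaching at least 90% inhibition at 6.25 were retested at the lower concentrations 3.125 and 1.0, with % inhibition recorded. […] Isoniazid served as the reference standard.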

[2] = tested on: Mycobacterium tuberculosis; assay: Antimycobacterial activity against rifampicin/isoniazid-susceptible Mycobacterium tuberculosis H37Rv ATCC 27294 at 6.25 ug/ml after 5 days by microplate alamar blue assay; format: functional; settings: H37Rv ATCC 27294, 120 h
How it was run: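 M. tuberculosis H37Rv (ATCC 27294, rifampicin- and isoniazid-susceptible) screened by Microplate Alamar Blue Assay at a single concentration of 6.25; read-out is % growth inhibition. Compounds showing fluorescence were instead tested in the BACTEC 460 radiometric system.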

[3] = tested on: Mycobacterium tuberculosis; assay: Antimycobacterial activity against rifampicin/isoniazid-susceptible Mycobacterium tuberculosis H37Rv ATCC 27294 at 3.125 ug/ml by BACTEC 460 radiometric method; format: functional; how it was run: as §1
Vero = assay: Cytotoxicity against african green monkey Vero cells up to 50 ug/ml; format: cell-based; settings: chlorocebus sabaeus
[4] = tested on: Mycobacterium tuberculosis; assay: Antimycobacterial activity against rifampicin/isoniazid-susceptible Mycobacterium tuberculosis H37Rv ATCC 27294 at 1 ug/ml by BACTEC 460 radiometric method; format: functional; how it was run: as §1

| SMILES | IC50 [1] | inhibition at 6.25 µg/mL [2] | further results |
| --- | --- | --- | --- |
| NCCCC[C@H](NC(=O)c1cc(C23CC4CC(CC(C4)C2)C3)c2ccccc2n1)C(=O)NN | 19.5 µM | 36% | – |
| COC(=O)[C@H](CCCNC(=N)N)NC(=O)c1cc(C23CC4CC(CC(C4)C2)C3)c2ccccc2n1 | 0.135 µM | – | inhibition at 3.125 µg/mL [3]: 99%; Activity (Vero): Non-toxic |
| NNC(=O)[C@H](Cc1c[nH]cn1)NC(=O)c1cc(C23CC4CC(CC(C4)C2)C3)c2ccccc2n1 | 0.138 µM | 99% | – |
| CSCC[C@H](NC(=O)OC(C)(C)C)C(=O)NNC(=O)c1cc(C23CC4CC(CC(C4)C2)C3)c2ccccc2n1 | 8.91 µM | 56% | – |
| CSCC[C@H](NC(=O)c1cc(C23CC4CC(CC(C4)C2)C3)c2ccccc2n1)C(=O)NN | 6.61 µM | 68% | – |
| N[C@@H](Cc1c[nH]cn1)C(=O)NNC(=O)c1cc(C23CC4CC(CC(C4)C2)C3)c2ccccc2n1 | 1.86 µM | 88% | – |
| NNC(=O)[C@H](Cc1ccccc1)NC(=O)c1cc(C23CC4CC(CC(C4)C2)C3)c2ccccc2n1 | 13.5 µM | 50% | – |
| NCC(=O)NNC(=O)c1cc(C23CC4CC(CC(C4)C2)C3)c2ccccc2n1 | 30.2 µM | 35% | – |
| CC(C)(C)OC(=O)N[C@@H](Cc1ccccc1)C(=O)NNC(=O)c1cc(C23CC4CC(CC(C4)C2)C3)c2ccccc2n1 | 1.95 µM | 85% | – |
| NCCC[C@H](N)C(=O)NNC(=O)c1cc(C23CC4CC(CC(C4)C2)C3)c2ccccc2n1 | 40.7 µM | 26% | – |
| COC(=O)[C@H](Cc1c[nH]c2ccccc12)NC(=O)c1cc(C23CC4CC(CC(C4)C2)C3)c2ccccc2n1 | 4.17 µM | 75% | – |
| NNC(=O)c1ccncc1 [ISONIAZID] | – | – | MIC99 [1]: 1 µg/mL (≈ 7.29 µM) |
| COC(=O)[C@H](Cc1ccc(OCc2ccccc2)cc1)NC(=O)c1cc(C23CC4CC(CC(C4)C2)C3)c2ccccc2n1 | 7.94 µM | 58% | – |
| CC(C)(C)OC(=O)N[C@@H](Cc1c[nH]cn1)C(=O)NNC(=O)c1cc(C23CC4CC(CC(C4)C2)C3)c2ccccc2n1 | 0.0562 µM | – | inhibition at 3.125 µg/mL [3]: 99%; Activity (Vero): Non-toxic |
| C[C@H](NC(=O)c1cc(C23CC4CC(CC(C4)C2)C3)c2ccccc2n1)C(=O)NN | 3.55 µM | 82% | – |
| CSCC[C@H](N)C(=O)NNC(=O)c1cc(C23CC4CC(CC(C4)C2)C3)c2ccccc2n1 | 9.55 µM | 59% | – |
| C[C@H](N)C(=O)NNC(=O)c1cc(C23CC4CC(CC(C4)C2)C3)c2ccccc2n1 | 22.9 µM | 41% | – |
| CC(C)(C)OC(=O)N[C@@H](Cc1ccc(OCc2ccccc2)cc1)C(=O)NNC(=O)c1cc(C23CC4CC(CC(C4)C2)C3)c2ccccc2n1 | 12.9 µM | 42% | – |
| NNC(=O)[C@H](CCC(N)=O)NC(=O)c1cc(C23CC4CC(CC(C4)C2)C3)c2ccccc2n1 | 14.1 µM | 50% | – |
| N[C@@H](Cc1c[nH]c2ccccc12)C(=O)NNC(=O)c1cc(C23CC4CC(CC(C4)C2)C3)c2ccccc2n1 | 9.77 µM | 56% | – |
| CC(C)C[C@H](NC(=O)OC(C)(C)C)C(=O)NNC(=O)c1cc(C23CC4CC(CC(C4)C2)C3)c2ccccc2n1 | 1.29 µM | 90% | – |
| N=C(N)NCCC[C@H](N)C(=O)NNC(=O)c1cc(C23CC4CC(CC(C4)C2)C3)c2ccccc2n1 | 1.15 µM | 92% | – |
| CCC(C)[C@H](NC(=O)OC(C)(C)C)C(=O)NNC(=O)c1cc(C23CC4CC(CC(C4)C2)C3)c2ccccc2n1 (stereo partly specified) | 1.29 µM | 90% | – |
| COC(=O)[C@H](Cc1c[nH]cn1)NC(=O)c1cc(C23CC4CC(CC(C4)C2)C3)c2ccccc2n1 | 0.0692 µM | – | inhibition at 3.125 µg/mL [3]: 99%; Activity (Vero): Non-toxic |
| N=C(N)NCCC[C@H](NC(=O)c1cc(C23CC4CC(CC(C4)C2)C3)c2ccccc2n1)C(=O)NN | 0.0214 µM | – | Activity (Vero): Non-toxic; inhibition at 1 µg/mL [4]: 99% |
| NCCCC[C@H](N)C(=O)NNC(=O)c1cc(C23CC4CC(CC(C4)C2)C3)c2ccccc2n1 | 7.24 µM | 66% | – |
| NNC(=O)[C@H](Cc1ccc(O)cc1)NC(=O)c1cc(C23CC4CC(CC(C4)C2)C3)c2ccccc2n1 | 16.6 µM | 44% | – |

| SMILES | IC50 [1] | inhibition at 6.25 µg/mL [2] | further results |
| --- | --- | --- | --- |
| COC(=O)CNC(=O)c1cc(C23CC4CC(CC(C4)C2)C3)c2ccccc2n1 | 15.5 µM | 52% | – |
| COC(=O)[C@H](CC(C)C)NC(=O)c1cc(C23CC4CC(CC(C4)C2)C3)c2ccccc2n1 | 2.95 µM | 83% | – |
| CC(C)C[C@H](NC(=O)c1cc(C23CC4CC(CC(C4)C2)C3)c2ccccc2n1)C(=O)NN | 2.95 µM | 83% | – |
| CC(C)C[C@H](N)C(=O)NNC(=O)c1cc(C23CC4CC(CC(C4)C2)C3)c2ccccc2n1 | 4.79 µM | 75% | – |
| CC[C@H](C)[C@H](NC(=O)c1cc(C23CC4CC(CC(C4)C2)C3)c2ccccc2n1)C(=O)NN | 6.17 µM | 70% | – |
| CC[C@H](C)[C@H](NC(=O)c1cc(C23CC4CC(CC(C4)C2)C3)c2ccccc2n1)C(=O)OC | 1.62 µM | 90% | – |
| COC(=O)[C@H](Cc1ccccc1)NC(=O)c1cc(C23CC4CC(CC(C4)C2)C3)c2ccccc2n1 | 8.91 µM | 60% | – |
| CC(C)(C)OC(=O)N[C@@H](CCC(N)=O)C(=O)NNC(=O)c1cc(C23CC4CC(CC(C4)C2)C3)c2ccccc2n1 | 11 µM | 51% | – |
| COC(=O)[C@H](CCSC)NC(=O)c1cc(C23CC4CC(CC(C4)C2)C3)c2ccccc2n1 | 2.29 µM | 86% | – |
| COC(=O)[C@H](CCC(N)=O)NC(=O)c1cc(C23CC4CC(CC(C4)C2)C3)c2ccccc2n1 | 11.5 µM | 55% | – |
| C[C@H](NC(=O)OC(C)(C)C)C(=O)NNC(=O)c1cc(C23CC4CC(CC(C4)C2)C3)c2ccccc2n1 | 1.74 µM | 88% | – |
| NCCC[C@H](NC(=O)c1cc(C23CC4CC(CC(C4)C2)C3)c2ccccc2n1)C(=O)NN | 12.3 µM | 48% | – |
| NNC(=O)[C@H](Cc1c[nH]c2ccccc12)NC(=O)c1cc(C23CC4CC(CC(C4)C2)C3)c2ccccc2n1 | 8.32 µM | 60% | – |
| CC(C)(C)OC(=O)N[C@@H](Cc1c[nH]c2ccccc12)C(=O)NNC(=O)c1cc(C23CC4CC(CC(C4)C2)C3)c2ccccc2n1 | 0.0513 µM | – | inhibition at 3.125 µg/mL [3]: 99%; Activity (Vero): Non-toxic |
| N[C@@H](Cc1ccccc1)C(=O)NNC(=O)c1cc(C23CC4CC(CC(C4)C2)C3)c2ccccc2n1 | 3.16 µM | 81% | – |
| NC(=O)CC[C@H](N)C(=O)NNC(=O)c1cc(C23CC4CC(CC(C4)C2)C3)c2ccccc2n1 | 17 µM | 45% | – |
| COC(=O)[C@H](C)NC(=O)c1cc(C23CC4CC(CC(C4)C2)C3)c2ccccc2n1 | 5.89 µM | 73% | – |
| NC(=O)c1cc(C23CC4CC(CC(C4)C2)C3)c2ccccc2n1 | – | 98% | – |
| COC(=O)[C@H](CCCCNC(=O)OCc1ccccc1)NC(=O)c1cc(C23CC4CC(CC(C4)C2)C3)c2ccccc2n1 | 3.16 µM | 78% | – |
| CC(C)(C)OC(=O)NCC(=O)NNC(=O)c1cc(C23CC4CC(CC(C4)C2)C3)c2ccccc2n1 | 8.71 µM | 60% | – |
| NNC(=O)CNC(=O)c1cc(C23CC4CC(CC(C4)C2)C3)c2ccccc2n1 | 7.08 µM | 70% | – |
| CC(C)(C)OC(=O)N[C@@H](CCCNC(=N)N)C(=O)NNC(=O)c1cc(C23CC4CC(CC(C4)C2)C3)c2ccccc2n1 | 0.055 µM | – | inhibition at 3.125 µg/mL [3]: 99%; Activity (Vero): Non-toxic |
| CC(C)(C)OC(=O)NCCC[C@H](NC(=O)OC(C)(C)C)C(=O)NNC(=O)c1cc(C23CC4CC(CC(C4)C2)C3)c2ccccc2n1 | 3.09 µM | 75% | – |
| COC(=O)[C@H](CCCNC(=O)OCc1ccccc1)NC(=O)c1cc(C23CC4CC(CC(C4)C2)C3)c2ccccc2n1 | 5.89 µM | 66% | – |
| NNC(=O)c1cc(C23CC4CC(CC(C4)C2)C3)c2ccccc2n1 | – | 99% | – |
| N[C@@H](Cc1ccc(O)cc1)C(=O)NNC(=O)c1cc(C23CC4CC(CC(C4)C2)C3)c2ccccc2n1 | 13.8 µM | 48% | – |
| CCC(C)[C@H](N)C(=O)NNC(=O)c1cc(C23CC4CC(CC(C4)C2)C3)c2ccccc2n1 (stereo partly specified) | 4.79 µM | 75% | – |
